Data: ChEMBL document CHEMBL2021837, “A novel series of l-2-benzyloxycarbonylamino-8-(2-pyridyl)-disulfidyloctanoic acid derivatives as histone deacetylase inhibitors: design, synthesis and molecular modeling study” (Eur J Med Chem, 2012)

Columns and labels:
Histone deacetylase 2 = Histone deacetylase 2 (Homo sapiens, UniProt Q92769); experiment: Inhibition of HDAC2 in human HeLa cell nuclear extracts in presence of dithiothreitol by HDAC fluorescent assay
MCF7 = experiment: Antiproliferative activity against human MCF7 cells after 48 hrs by MTT assay; format: functional, cell-based; details: MCF7, 48 h
In short: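 MCF-7 cells were grown in DMEM with 10% fetal bovine serum at 37 °C under 5% CO₂, then plated and incubated overnight. Compounds were added as 10-fold serial dilutions. MTT (0.5 mg/mL in serum-free medium) was added for 4 h, formazan was dissolved in DMSO, and absorbance was read at 570 nm. IC₅₀ was determined in triplicate, with at least three repeat experiments.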

Histone deacetylase 1 = Histone deacetylase 1 (Homo sapiens, UniProt Q13547); experiment: Inhibition of human HDAC1 in presence of dithiothreitol by HDAC fluorescent assay
Sequence of Histone deacetylase 1 (Q13547 whole entry): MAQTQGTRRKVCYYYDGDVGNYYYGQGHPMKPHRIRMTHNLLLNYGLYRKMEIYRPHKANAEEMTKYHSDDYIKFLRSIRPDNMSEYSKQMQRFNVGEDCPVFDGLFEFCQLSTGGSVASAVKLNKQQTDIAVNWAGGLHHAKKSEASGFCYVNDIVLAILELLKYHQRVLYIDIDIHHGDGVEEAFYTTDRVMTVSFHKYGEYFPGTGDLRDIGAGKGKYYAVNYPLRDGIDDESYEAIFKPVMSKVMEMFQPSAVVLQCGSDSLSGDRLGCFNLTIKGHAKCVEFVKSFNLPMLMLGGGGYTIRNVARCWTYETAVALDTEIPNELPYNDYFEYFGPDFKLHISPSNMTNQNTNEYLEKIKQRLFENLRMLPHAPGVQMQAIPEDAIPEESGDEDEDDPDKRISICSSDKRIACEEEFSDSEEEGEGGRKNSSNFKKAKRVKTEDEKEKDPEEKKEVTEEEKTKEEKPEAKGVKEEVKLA

Sequence of Histone deacetylase 2 (Q92769 whole entry): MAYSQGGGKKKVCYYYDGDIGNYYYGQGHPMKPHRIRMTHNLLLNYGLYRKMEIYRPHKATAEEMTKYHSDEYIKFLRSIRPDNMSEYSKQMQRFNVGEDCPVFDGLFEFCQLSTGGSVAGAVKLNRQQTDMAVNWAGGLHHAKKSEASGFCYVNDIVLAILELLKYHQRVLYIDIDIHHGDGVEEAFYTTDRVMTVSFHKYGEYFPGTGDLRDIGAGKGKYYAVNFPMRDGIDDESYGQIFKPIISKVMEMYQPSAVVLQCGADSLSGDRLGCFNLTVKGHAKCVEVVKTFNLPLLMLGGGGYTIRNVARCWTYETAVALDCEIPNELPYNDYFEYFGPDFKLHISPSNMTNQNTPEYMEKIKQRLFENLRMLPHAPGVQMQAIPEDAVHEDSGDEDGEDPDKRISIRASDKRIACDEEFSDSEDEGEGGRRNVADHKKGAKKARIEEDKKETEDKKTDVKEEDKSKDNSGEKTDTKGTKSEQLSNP

Row | IC50 (Histone deacetylase 2) [nM] | IC50 (MCF7) [nM] | IC50 (Histone deacetylase 1) [nM] | Structure (SMILES)
1 | 40.3 | 14800 | 65.2 | O=C(N[C@@H](CCCCCCSSc1ccccn1)C(=O)OCc1ccc2ccccc2c1)OCc1ccccc1
2 | 48.5 | 15200 | 66.7 | O=C(N[C@@H](CCCCCCSSc1ccccn1)C(=O)OCc1cccc([N+](=O)[O-])c1)OCc1ccccc1
3 | 45.2 | 20800 | 71.2 | O=C(N[C@@H](CCCCCCSSc1ccccn1)C(=O)Nc1ccccc1-c1ccccc1)OCc1ccccc1
4 | 43.6 | 14000 | 59.2 | O=C(N[C@@H](CCCCCCSSc1ccccn1)C(=O)OCc1c2ccccc2cc2ccccc12)OCc1ccccc1
5 | – | 1700 | – | CC(/C=C/C(=O)NO)=C\[C@@H](C)C(=O)c1ccc(N(C)C)cc1 [TRICHOSTATIN]
6 | 39.6 | 15300 | 64.7 | O=C(N[C@@H](CCCCCCSSc1ccccn1)C(=O)OCc1cccc2ccccc12)OCc1ccccc1
7 | 45.5 | 16900 | 64.4 | O=C(N[C@@H](CCCCCCSSc1ccccn1)C(=O)OCc1ccc([N+](=O)[O-])cc1)OCc1ccccc1
8 | 46.6 | 18100 | 70.9 | O=C(N[C@@H](CCCCCCSSc1ccccn1)C(=O)Nc1ccc(-c2ccccc2)cc1)OCc1ccccc1
9 | 5.2 | 3500 | 7.6 | O=C(N[C@@H](CCCCCCSSc1ccccn1)C(=O)OCC1c2ccccc2-c2ccccc21)OCc1ccccc1
10 | 48.1 | 17200 | 68.2 | O=C(N[C@@H](CCCCCCSSc1ccccn1)C(=O)NC1c2ccccc2-c2ccccc21)OCc1ccccc1
11 | 38.2 | 15300 | 65.2 | O=C(N[C@@H](CCCCCCSSc1ccccn1)C(=O)Nc1cccc2ccccc12)OCc1ccccc1
12 | 40.7 | 15600 | 64.1 | O=C(N[C@@H](CCCCCCSSc1ccccn1)C(=O)OCc1ccc(-c2ccccc2)cc1)OCc1ccccc1
13 | 44.1 | 19600 | 66.9 | O=C(N[C@@H](CCCCCCSSc1ccccn1)C(=O)NC1CCCCC1)OCc1ccccc1
14 | 3.9 | 3200 | 5.1 | O=C(N[C@@H](CCCCCCSSc1ccccn1)C(=O)Nc1nc(-c2ccccc2)cs1)OCc1ccccc1
